{"source": "ChEMBL document CHEMBL5303300", "about": "“EUbOPEN Chemogenomics Library - Multiplex” (2023)", "test_system": "U2OS", "experiment": "Multiplex assay against U2OS", "type": "toxicity, cell-based", "conditions": "human, number of replicates 2", "procedure,_shortened": "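With compound added, live cells were imaged on a CQ1 microscope at 37°C and 5% CO2; staining with Hoechst33342, BioTracker Green Microtubule Cytoskeleton Dye, MitoTracker Red and Annexin V Alexa Fluor 680 had been done at seeding. The CellPathfinder machine-learning gating scheme split cells into Hoechst high-intensity objects or normal cells, normal cells into healthy, pyknosed or fragmented nuclei, and pyknosed cells into mitotic or apoptotic. The tubulin, mitochondrial-mass and membrane-permeability phenotypes are per cents of healthy-nucleus cells.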", "key": {"[1]": {"conditions": "12 h, 1 µM, compound concentration 1 uM"}, "[2]": {"conditions": "12 h, 10 µM, compound concentration 10 uM"}, "[3]": {"conditions": "24 h, 1 µM, compound concentration 1 uM"}, "[4]": {"conditions": "24 h, 10 µM, compound concentration 10 uM"}, "[5]": {"conditions": "48 h, 1 µM, compound concentration 1 uM"}, "[6]": {"conditions": "48 h, 10 µM, compound concentration 10 uM"}}, "note": "Several values for one entry are separate records, joined by “and”; a condition that tells them apart may be missing. Equal values may be shown once.", "data": [{"compound": "C[C@H](N)Cn1ccc2cc(F)c(Cl)cc21.O=C(O)/C=C/C(=O)O", "values": [{"measurement": "Population Apoptotic (%)", "setting": "[1]", "result": "47% and 66%"}, {"measurement": "Population Fragmented Nuclei (%)", "setting": "[1]", "result": "4% and 8%"}, {"measurement": "Population Healthy Nuclei (%)", "setting": "[1]", "result": "87% and 84%"}, {"measurement": "Population Hoechst High Intensity Objects (%)", "setting": "[1]", "result": 0, "unit": "%"}, {"measurement": "Population Membrane Permeable-Phenotype (%)", "setting": "[1]", "result": 0, "unit": "%"}, {"measurement": "Population Mitochondria Different-Phenotype (%)", "setting": "[1]", "result": 0, "unit": "%"}, {"measurement": "Population Mitotic Cells (%)", "setting": "[1]", "result": "52% and 33%"}, {"measurement": "Population Normal (%)", "setting": "[1]", "result": "99% and 100%"}, {"measurement": "Population Pyknosed Nuclei (%)", "setting": "[1]", "result": "8% and 6%"}, {"measurement": "Population Tubulin-Different-Phenotype (%)", "setting": "[1]", "result": "94% and 44%"}, {"measurement": "Population Apoptotic (%)", "setting": "[2]", "result": "40% and 50%"}, {"measurement": "Population Fragmented Nuclei (%)", "setting": "[2]", "result": "5% and 12%"}, {"measurement": "Population Healthy Nuclei (%)", "setting": "[2]", "result": "88% and 75%"}, {"measurement": "Population Hoechst High Intensity Objects (%)", "setting": "[2]", "result": 0, "unit": "%"}, {"measurement": "Population Membrane Permeable-Phenotype (%)", "setting": "[2]", "result": "1% and 8%"}, {"measurement": "Population Mitochondria Different-Phenotype (%)", "setting": "[2]", "result": "1% and 0%"}, {"measurement": "Population Mitotic Cells (%)", "setting": "[2]", "result": "60% and 50%"}, {"measurement": "Population Normal (%)", "setting": "[2]", "result": "99% and 100%"}, {"measurement": "Population Pyknosed Nuclei (%)", "setting": "[2]", "result": "6% and 12%"}, {"measurement": "Population Tubulin-Different-Phenotype (%)", "setting": "[2]", "result": "62% and 37%"}, {"measurement": "Population Apoptotic (%)", "setting": "[3]", "result": "100% and 62%"}, {"measurement": "Population Fragmented Nuclei (%)", "setting": "[3]", "result": "6% and 1%"}, {"measurement": "Population Healthy Nuclei (%)", "setting": "[3]", "result": "91% and 90%"}, {"measurement": "Population Hoechst High Intensity Objects (%)", "setting": "[3]", "result": 0, "unit": "%"}, {"measurement": "Population Membrane Permeable-Phenotype (%)", "setting": "[3]", "result": 0, "unit": "%"}, {"measurement": "Population Mitochondria Different-Phenotype (%)", "setting": "[3]", "result": 0, "unit": "%"}, {"measurement": "Population Normal (%)", "setting": "[3]", "result": "100% and 99%"}, {"measurement": "Population Pyknosed Nuclei (%)", "setting": "[3]", "result": "2% and 7%"}, {"measurement": "Population Tubulin-Different-Phenotype (%)", "setting": "[3]", "result": "54% and 88%"}, {"measurement": "Population Apoptotic (%)", "setting": "[4]", "result": "42% and 80%"}, {"measurement": "Population Fragmented Nuclei (%)", "setting": "[4]", "result": "3% and 9%"}, {"measurement": "Population Healthy Nuclei (%)", "setting": "[4]", "result": "89% and 78%"}, {"measurement": "Population Hoechst High Intensity Objects (%)", "setting": "[4]", "result": 0, "unit": "%"}, {"measurement": "Population Membrane Permeable-Phenotype (%)", "setting": "[4]", "result": "1% and 3%"}, {"measurement": "Population Mitochondria Different-Phenotype (%)", "setting": "[4]", "result": "1% and 0%"}, {"measurement": "Population Mitotic Cells (%)", "setting": "[4]", "result": "57% and 20%"}, {"measurement": "Population Normal (%)", "setting": "[4]", "result": "99% and 100%"}, {"measurement": "Population Pyknosed Nuclei (%)", "setting": "[4]", "result": "6% and 12%"}, {"measurement": "Population Tubulin-Different-Phenotype (%)", "setting": "[4]", "result": "73% and 31%"}, {"measurement": "Population Apoptotic (%)", "setting": "[5]", "result": "54% and 34%"}, {"measurement": "Population Fragmented Nuclei (%)", "setting": "[5]", "result": "5% and 2%"}, {"measurement": "Population Healthy Nuclei (%)", "setting": "[5]", "result": "83% and 90%"}, {"measurement": "Population Hoechst High Intensity Objects (%)", "setting": "[5]", "result": 0, "unit": "%"}, {"measurement": "Population Membrane Permeable-Phenotype (%)", "setting": "[5]", "result": "0% and 1%"}, {"measurement": "Population Mitochondria Different-Phenotype (%)", "setting": "[5]", "result": 0, "unit": "%"}, {"measurement": "Population Mitotic Cells (%)", "setting": "[5]", "result": "45% and 65%"}, {"measurement": "Population Normal (%)", "setting": "[5]", "result": 100, "unit": "%"}, {"measurement": "Population Pyknosed Nuclei (%)", "setting": "[5]", "result": "11% and 7%"}, {"measurement": "Population Tubulin-Different-Phenotype (%)", "setting": "[5]", "result": "69% and 92%"}, {"measurement": "Population Apoptotic (%)", "setting": "[6]", "result": "50% and 52%"}, {"measurement": "Population Fragmented Nuclei (%)", "setting": "[6]", "result": "10% and 5%"}, {"measurement": "Population Healthy Nuclei (%)", "setting": "[6]", "result": "75% and 89%"}, {"measurement": "Population Hoechst High Intensity Objects (%)", "setting": "[6]", "result": 0, "unit": "%"}, {"measurement": "Population Membrane Permeable-Phenotype (%)", "setting": "[6]", "result": 1, "unit": "%"}, {"measurement": "Population Mitochondria Different-Phenotype (%)", "setting": "[6]", "result": 0, "unit": "%"}, {"measurement": "Population Mitotic Cells (%)", "setting": "[6]", "result": "50% and 47%"}, {"measurement": "Population Normal (%)", "setting": "[6]", "result": 100, "unit": "%"}, {"measurement": "Population Pyknosed Nuclei (%)", "setting": "[6]", "result": "13% and 5%"}, {"measurement": "Population Tubulin-Different-Phenotype (%)", "setting": "[6]", "result": "55% and 81%"}]}, {"compound": "CN1CCN(c2ccc(-n3cc(-c4ccncc4OCC4CCNCC4)cn3)cc2)CC1", "values": [{"measurement": "Population Apoptotic (%)", "setting": "[1]", "result": "100% and 71%"}, {"measurement": "Population Healthy Nuclei (%)", "setting": "[1]", "result": "63% and 82%"}, {"measurement": "Population Hoechst High Intensity Objects (%)", "setting": "[1]", "result": 0, "unit": "%"}, {"measurement": "Population Membrane Permeable-Phenotype (%)", "setting": "[1]", "result": "6% and 1%"}, {"measurement": "Population Mitochondria Different-Phenotype (%)", "setting": "[1]", "result": "3% and 2%"}, {"measurement": "Population Normal (%)", "setting": "[1]", "result": 100, "unit": "%"}, {"measurement": "Population Pyknosed Nuclei (%)", "setting": "[1]", "result": "2% and 10%"}, {"measurement": "Population Tubulin-Different-Phenotype (%)", "setting": "[1]", "result": "75% and 77%"}, {"measurement": "Population Apoptotic (%)", "setting": "[2]", "result": 80, "unit": "%"}, {"measurement": "Population Healthy Nuclei (%)", "setting": "[2]", "result": "48% and 67%"}, {"measurement": "Population Hoechst High Intensity Objects (%)", "setting": "[2]", "result": "1% and 0%"}, {"measurement": "Population Membrane Permeable-Phenotype (%)", "setting": "[2]", "result": "0% and 5%"}, {"measurement": "Population Mitochondria Different-Phenotype (%)", "setting": "[2]", "result": "7% and 16%"}, {"measurement": "Population Mitotic Cells (%)", "setting": "[2]", "result": "20% and 19%"}, {"measurement": "Population Normal (%)", "setting": "[2]", "result": "98% and 99%"}, {"measurement": "Population Pyknosed Nuclei (%)", "setting": "[2]", "result": "17% and 22%"}, {"measurement": "Population Tubulin-Different-Phenotype (%)", "setting": "[2]", "result": "21% and 36%"}, {"measurement": "Population Apoptotic (%)", "setting": "[3]", "result": "100% and 78%"}, {"measurement": "Population Healthy Nuclei (%)", "setting": "[3]", "result": "69% and 84%"}, {"measurement": "Population Hoechst High Intensity Objects (%)", "setting": "[3]", "result": 0, "unit": "%"}, {"measurement": "Population Membrane Permeable-Phenotype (%)", "setting": "[3]", "result": "4% and 1%"}, {"measurement": "Population Mitochondria Different-Phenotype (%)", "setting": "[3]", "result": "2% and 1%"}, {"measurement": "Population Mitotic Cells (%)", "setting": "[3]", "result": "0% and 21%"}, {"measurement": "Population Normal (%)", "setting": "[3]", "result": 100, "unit": "%"}, {"measurement": "Population Pyknosed Nuclei (%)", "setting": "[3]", "result": "3% and 11%"}, {"measurement": "Population Tubulin-Different-Phenotype (%)", "setting": "[3]", "result": "72% and 85%"}, {"measurement": "Population Apoptotic (%)", "setting": "[4]", "result": "76% and 88%"}, {"measurement": "Population Fragmented Nuclei (%)", "setting": "[4]", "result": "34% and 12%"}, {"measurement": "Population Healthy Nuclei (%)", "setting": "[4]", "result": "25% and 32%"}, {"measurement": "Population Hoechst High Intensity Objects (%)", "setting": "[4]", "result": "1% and 0%"}, {"measurement": "Population Membrane Permeable-Phenotype (%)", "setting": "[4]", "result": "6% and 8%"}, {"measurement": "Population Mitochondria Different-Phenotype (%)", "setting": "[4]", "result": "18% and 26%"}, {"measurement": "Population Mitotic Cells (%)", "setting": "[4]", "result": "24% and 11%"}, {"measurement": "Population Normal (%)", "setting": "[4]", "result": "98% and 100%"}, {"measurement": "Population Pyknosed Nuclei (%)", "setting": "[4]", "result": "39% and 55%"}, {"measurement": "Population Tubulin-Different-Phenotype (%)", "setting": "[4]", "result": "31% and 48%"}, {"measurement": "Population Apoptotic (%)", "setting": "[5]", "result": "54% and 86%"}, {"measurement": "Population Healthy Nuclei (%)", "setting": "[5]", "result": "51% and 86%"}, {"measurement": "Population Hoechst High Intensity Objects (%)", "setting": "[5]", "result": 0, "unit": "%"}, {"measurement": "Population Membrane Permeable-Phenotype (%)", "setting": "[5]", "result": "5% and 0%"}, {"measurement": "Population Mitochondria Different-Phenotype (%)", "setting": "[5]", "result": 1, "unit": "%"}, {"measurement": "Population Normal (%)", "setting": "[5]", "result": 100, "unit": "%"}, {"measurement": "Population Pyknosed Nuclei (%)", "setting": "[5]", "result": "10% and 9%"}, {"measurement": "Population Tubulin-Different-Phenotype (%)", "setting": "[5]", "result": "78% and 88%"}, {"measurement": "Population Apoptotic (%)", "setting": "[6]", "result": 90, "unit": "%"}, {"measurement": "Population Healthy Nuclei (%)", "setting": "[6]", "result": "13% and 21%"}, {"measurement": "Population Hoechst High Intensity Objects (%)", "setting": "[6]", "result": "0% and 1%"}, {"measurement": "Population Membrane Permeable-Phenotype (%)", "setting": "[6]", "result": "55% and 60%"}, {"measurement": "Population Mitochondria Different-Phenotype (%)", "setting": "[6]", "result": "55% and 60%"}, {"measurement": "Population Mitotic Cells (%)", "setting": "[6]", "result": 9, "unit": "%"}, {"measurement": "Population Normal (%)", "setting": "[6]", "result": "100% and 98%"}, {"measurement": "Population Pyknosed Nuclei (%)", "setting": "[6]", "result": "44% and 69%"}, {"measurement": "Population Tubulin-Different-Phenotype (%)", "setting": "[6]", "result": "88% and 65%"}, {"measurement": "Total Cell Count", "setting": "[6]", "result": "69 and 181"}]}]}
